IC50, Activity and bioavailability data for nine molecules are collected here from ChEMBL document CHEMBL3259569 (J Med Chem, 2014).

For one series, the target named is Histone deacetylase. In words: Inhibition of HDAC in human HeLa cell nuclear extract using Boc-Lys(Ac)-AMC as substrate after 30 mins by fluorimetric analysis. In kind it is protein assay.
The subject of another series is KB. In words: Cytotoxicity against human KB cells by MTT assay. In kind it is functional, cell-based.
Series [1] in a line: Cytotoxicity against human H460 cells by MTT assay. Type of series: functional, cell-based. The note with it: NCI-H460. An outline of the steps:
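Antiproliferative IC50 in H460 cells; mean ± SD of at least three independent experiments.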

A further series relates to PC-3. The series can be described thus: Cytotoxicity against human PC3 cells by MTT assay. Type of series: functional, cell-based.
The subject of series [2] is HCT-116. The series can be described thus: Cytotoxicity against human HCT116 cells by MTT assay. In kind it is functional, cell-based.
Series [3] relates to HCT-116. In words: Induction of apoptosis in human HCT116 cells assessed as increase in p53 protein level at 0.1 to 3 uM after 24 hrs by immunoblotting analysis. Type of series: functional, cell-based. Background: Immunoblotting shows a protein as a band on a membrane.
Series [4] relates to HCT-116. The series can be described thus: Induction of apoptosis in human HCT116 cells assessed as accumulation at sub-G1 phase after 24 hrs by propidium iodide staining-based flow cytometric analysis. In kind it is functional, cell-based. An outline of the steps:
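HCT116 cells treated with indicated concentrations for 24 h; DNA content analyzed by flow cytometry for cell cycle distribution and sub-G1 fraction; means of at least three independent experiments.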
(In general: Flow cytometry measures light scatter and fluorescence of single cells or particles in a stream.)

Series [5] has as its system HCT-116. The series can be described thus: Induction of apoptosis in human HCT116 cells assessed as accumulation at sub-G1 phase at 1 uM by propidium iodide staining-based flow cytometric analysis. As to conditions: TDE = time-dependent effect. Type of series: functional, cell-based. An outline of the steps: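 HCT116 cells exposed to 1 μM compound for varying time intervals; sub-G1 population quantified by flow cytometry.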

The nature of series [6]: Oral bioavailability in ICR mouse at 10 mg/kg by LC-MS/MS analysis. Type of series: ADME, organism-based. As to conditions: in vivo.
For the next series, the system named is A549. The series can be described thus: Cytotoxicity against human A549 cells by MTT assay. In kind it is functional, cell-based. Background: Tetrazolium assays rely on reduction of a dye to a coloured formazan, in cell work by metabolically active cells.
Another series has as its target Histone deacetylase 1 (Homo sapiens, UniProt Q13547). The series can be described thus: Inhibition of HDAC1 (unknown origin) using RHKK(Ac) (379 to 382) p53 peptide as substrate by fluorescence assay.
Series [7] has as its target T1, Protein deacetylase HDAC6 (Homo sapiens, UniProt Q9UBN7).
T1 sequence (Q9UBN7 whole entry): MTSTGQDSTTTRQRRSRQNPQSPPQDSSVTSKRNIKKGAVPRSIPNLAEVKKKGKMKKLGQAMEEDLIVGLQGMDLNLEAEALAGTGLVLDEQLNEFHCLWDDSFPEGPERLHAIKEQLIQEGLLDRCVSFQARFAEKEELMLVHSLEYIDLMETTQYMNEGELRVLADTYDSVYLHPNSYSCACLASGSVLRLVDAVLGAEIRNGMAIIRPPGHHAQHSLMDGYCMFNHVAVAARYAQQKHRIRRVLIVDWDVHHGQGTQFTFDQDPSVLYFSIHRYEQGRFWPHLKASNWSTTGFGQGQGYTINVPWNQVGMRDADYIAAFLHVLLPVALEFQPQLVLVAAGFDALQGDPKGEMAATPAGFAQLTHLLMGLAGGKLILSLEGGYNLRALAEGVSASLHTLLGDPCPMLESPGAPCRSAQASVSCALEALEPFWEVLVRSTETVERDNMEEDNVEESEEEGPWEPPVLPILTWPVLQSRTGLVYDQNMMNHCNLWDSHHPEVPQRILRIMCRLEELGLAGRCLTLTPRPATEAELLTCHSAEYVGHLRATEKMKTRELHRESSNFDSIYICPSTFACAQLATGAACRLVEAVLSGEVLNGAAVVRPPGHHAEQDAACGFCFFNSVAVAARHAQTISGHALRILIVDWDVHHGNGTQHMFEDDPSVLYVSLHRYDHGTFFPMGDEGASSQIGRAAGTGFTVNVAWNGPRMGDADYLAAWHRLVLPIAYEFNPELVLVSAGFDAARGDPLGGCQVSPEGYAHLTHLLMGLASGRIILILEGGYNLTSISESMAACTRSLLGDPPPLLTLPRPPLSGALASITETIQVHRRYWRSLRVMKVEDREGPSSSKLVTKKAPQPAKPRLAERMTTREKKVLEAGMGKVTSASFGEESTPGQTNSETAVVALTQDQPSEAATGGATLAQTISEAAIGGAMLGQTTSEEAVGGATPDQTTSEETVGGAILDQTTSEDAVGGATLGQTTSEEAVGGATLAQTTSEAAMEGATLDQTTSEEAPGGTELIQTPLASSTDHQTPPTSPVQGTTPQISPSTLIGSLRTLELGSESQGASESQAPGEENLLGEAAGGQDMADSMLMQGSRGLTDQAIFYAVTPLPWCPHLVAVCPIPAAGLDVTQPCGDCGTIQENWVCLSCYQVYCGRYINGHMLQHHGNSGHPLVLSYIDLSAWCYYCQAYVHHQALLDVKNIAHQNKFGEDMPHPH
The series can be described thus: Inhibition of HDAC6 (unknown origin) using RHKK(Ac) (379 to 382) p53 peptide as substrate by fluorescence assay.

The source made the active and inactive calls. The calls are words filed in the database; no cut-off is given here.

Sequence of Histone deacetylase 1 (Q13547 whole entry): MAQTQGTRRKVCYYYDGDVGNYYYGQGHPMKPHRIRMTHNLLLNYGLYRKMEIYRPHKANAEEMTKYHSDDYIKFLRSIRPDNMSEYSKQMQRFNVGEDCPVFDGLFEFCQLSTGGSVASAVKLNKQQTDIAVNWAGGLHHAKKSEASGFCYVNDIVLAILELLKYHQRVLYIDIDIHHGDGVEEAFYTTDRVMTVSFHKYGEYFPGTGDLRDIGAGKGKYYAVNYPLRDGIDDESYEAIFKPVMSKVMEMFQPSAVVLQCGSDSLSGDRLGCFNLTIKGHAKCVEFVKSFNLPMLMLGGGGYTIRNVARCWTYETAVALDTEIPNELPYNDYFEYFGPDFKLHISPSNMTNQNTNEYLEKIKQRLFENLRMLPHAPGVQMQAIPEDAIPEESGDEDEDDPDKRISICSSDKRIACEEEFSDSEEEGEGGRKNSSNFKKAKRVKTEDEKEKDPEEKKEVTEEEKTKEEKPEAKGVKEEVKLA

In general, IC50 refers to the point on the concentration scale where inhibition reaches its midpoint. A lower IC50 goes with greater potency. Take `O=C(/C=C/c1cccc(S(=O)(=O)n2ncc3ccccc32)c1)NO`: the IC50 was determined as 0.23 µM against Histone deacetylase; 1.26 µM in the series with KB; 1.21 µM in series [1]; 3.21 µM in the series with PC-3; 1.12 µM with HCT-116 [2].
Regarding `O=C(/C=C/c1cccc(S(=O)(=O)N2CCc3cccnc32)c1)NO`, the IC50 came to 0.6 µM against Histone deacetylase; 1.29 µM with KB; 1.82 µM in series [1]; 4.11 µM in the series on PC-3; 2.04 µM with HCT-116 [2].
The bioavailability is dose-corrected exposure relative to a reference, in per cent. Read a low bioavailability as little systemic uptake. As for `O=C(CCCCCCC(=O)Nc1ccccc1)NO` [VORINOSTAT], in the series on HCT-116 [3], the outcome was inactive. For the same molecule, the figures for the Activity result in the series with HCT-116 [4] and in the series on HCT-116 [5] were “Dose-dependent effect” and “tde”, respectively. Further, the bioavailability in [6] amounted to 8.33%. The half-maximal inhibitory concentration (IC50) in series [1] was determined as 0.82 µM; with A549 it was 1.54 µM.
As to `O=C(/C=C/c1ccc(S(=O)(=O)n2ccc3cccnc32)cc1)NO`, the concentration for half-maximal inhibition (IC50) came out at 0.24 µM against Histone deacetylase; 0.87 µM with KB; 0.91 µM in series [1]; 1.24 µM in the series on PC-3; 1.01 µM in the series on HCT-116 [2].
As for `O=C(/C=C/c1cccc(S(=O)(=O)n2ccc3ccncc32)c1)NO`, the IC50 against Histone deacetylase 1 amounted to 4.85 µM; in series [7], 0.28 µM; at Histone deacetylase, 0.48 µM; in the series on KB, 0.61 µM; in series [1], 0.56 µM; in the series on PC-3, 1.11 µM. The molecule also registered a concentration for half-maximal inhibition (IC50) with HCT-116 [2] of 1.21 µM.
On to `O=C(/C=C/c1ccc(S(=O)(=O)n2ccc3ccncc32)cc1)NO`, for which the IC50 against Histone deacetylase stood at 0.56 µM; in the series with KB it was 1.24 µM; in [1], 1.67 µM; with PC-3, 1.97 µM; in the series with HCT-116 [2], 1.92 µM.
As to `O=C(/C=C/c1ccc(S(=O)(=O)N2CCc3cccnc32)cc1)NO`, the concentration for half-maximal inhibition (IC50) on Histone deacetylase turned out to be 0.85 µM; with KB it was 1.52 µM; in series [1], 1.98 µM; with PC-3, 3.64 µM; with HCT-116 [2] it was 1.73 µM.
For the molecule `O=C(/C=C/c1cccc(S(=O)(=O)n2ccc3ccccc32)c1)NO`, the IC50 against Histone deacetylase was determined as 0.51 µM; in the series on KB, 2.92 µM; in series [1], 3.01 µM; in the series with PC-3, 4.01 µM; in the series on HCT-116 [2] it was 2.47 µM.
For `O=C(/C=C/c1ccc(S(=O)(=O)n2ncc3ccccc32)cc1)NO`, the half-inhibitory concentration (IC50) against Histone deacetylase was 0.5 µM; in the series with KB it was 1.83 µM; in series [1], 2.79 µM; with PC-3, 3.36 µM; in the series on HCT-116 [2], 3.34 µM.
